Assays:
db/db mice [1] = assay: Oral treatment of obese, diabetic db/db mice; assay type: in vivo, mouse
C57BL/6J mice = assay: Hyperinsulinemic-euglycemic clamp in lean C57BL/6J mice; assay type: in vivo, mouse
Procedure, shortened: (§1)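 Lean C57BL/6J or db/db mice given a jugular vein catheter 5–6 days beforehand; treated with test compound and fasted overnight. 2 h hyperinsulinemic-euglycemic clamp run in awake mice with human insulin (150 mU/kg prime, then 2.5 mU/kg/min). Tissue uptake in gastrocnemius and epididymal WAT from 2-[14C]DG-6-phosphate, separated by ion-exchange, and the plasma 2-[14C]DG profile. n = 5–6 mice/group.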

db/db mice [2] = assay: Hyperinsulinemic-euglycemic clamp in db/db mice; assay type: in vivo, mouse
Procedure, shortened: as §1

αTC1-6 alpha cells = assay: Alpha cell glucagon expression and secretion; assay type: cell-based, mouse; conditions: αTC1-6 cells
Procedure, shortened: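 αTC1-6 mouse alpha cells grown in DMEM with 10% FBS, 16.7 mM glucose, 1 mM sodium pyruvate and 15 mM HEPES at 37°C, 5% CO2. Cells exposed to 5 µM test compound or vehicle for 1 h. Low-glucose secretion run at 1.67 mM glucose. Secreted glucagon measured by mouse glucagon ELISA; protein measured by BCA assay.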

TXNIP-deficient mice = assay: SRI-37330 treatment of TXNIP-deficient mice; assay type: in vivo, mouse

CS(=O)(=O)NCC1CCCN(c2ncnc3ccc(C(F)(F)F)cc23)C1 (stereo not shown) [SRI-37330, N-((1-(6-(trifluoromethyl)quinazolin-4-yl)piperidin-3-yl)methyl)methanesulfonamide]
hepatic steatosis (liver histology) (db/db mice [1]; db/db mice): dramatically improved the severe steatosis
alpha cell mass (db/db mice [1]; db/db mice, islet morphometry): small, but significant decline in alpha cell mass
alpha cell number (db/db mice [1]; db/db mice, islet morphometry): clear trend towards lower alpha cell number
beta cell mass and number (db/db mice [1]; db/db mice, islet morphometry): remained unchanged
fasting blood glucose (db/db mice [1]; db/db mice, oral): significantly downregulated
fasting serum glucagon (db/db mice [1]; db/db mice, oral): significant downregulate
fasting serum insulin (db/db mice [1]; db/db mice, oral): remained unchanged
body weight (db/db mice [1]; db/db mice, oral, 4 weeks): did not affect body weights
non-fasting blood glucose (db/db mice [1]; db/db mice, oral, 4 weeks): decreased significantly within 3 days of starting SRI-37330 treatment and returned to euglycemic levels
effectiveness by oral gavage twice a day (db/db mice [1]; obesity-induced diabetes, gavage 12 h apart): confirmed its effectiveness in obesity- as well as STZ-induced diabetes
glucose infusion rates (C57BL/6J mice; lean C57BL/6J mice): comparable between groups
hepatic insulin action (C57BL/6J mice; lean C57BL/6J mice): comparable between groups
insulin-stimulated glucose uptake in white adipose tissue (C57BL/6J mice; lean C57BL/6J mice, epididymal): comparable between groups
insulin-stimulated glucose uptake in skeletal muscle (C57BL/6J mice; lean C57BL/6J mice, gastrocnemius): comparable between groups
basal hepatic glucose production (C57BL/6J mice; lean awake C57BL/6J mice): significantly downregulated
insulin sensitivity (C57BL/6J mice; lean awake C57BL/6J mice): no alteration in insulin sensitivity
basal hepatic glucose production (db/db mice [2]): significantly lower basal hepatic glucose production
glucose infusion rate (db/db mice [2]): not significantly different
hepatic insulin action (db/db mice [2]): not significantly different
insulin-stimulated glucose uptake in skeletal muscle (db/db mice [2]): remained unchanged
insulin-stimulated glucose uptake in white adipose tissue (db/db mice [2]): remained unchanged
glucagon content (αTC1-6 alpha cells; 5 μM, 1h): did not lower proglucgon gene expression or glucagon content
glucagon secretion (αTC1-6 alpha cells; 5 μM, 1h): significantly lower glucagon secretion
proglucagon gene expression (αTC1-6 alpha cells; 5 μM, 24 h): did not lower proglucgon gene expression or glucagon content
glucagon secretion in the context of low glucose (αTC1-6 alpha cells; 1.67 mM glucose): no effect on glucagon secretion
glucagon secretion maximally stimulated by arginine and norepinephrine (αTC1-6 alpha cells; arginine 20 mM, norepinephrine 10 μM): no longer able to inhibit glucagon secretion
glucose homeostasis and serum glucagon (TXNIP-deficient mice): no longer able to further improve glucose homeostasis or lower serum glucagon levels
serum glucagon levels (TXNIP-deficient mice): even elevated
